{"source": "ChEMBL document CHEMBL3046087", "about": "“Aminomethylphosphonic acid accumulation in plant species treated with glyphosate” (J Agric Food Chem, 2008)", "key": {"Senna obtusifolia [1]": {"system": "Senna obtusifolia", "experiment": "Drug level in Senna obtusifolia (sicklepod) assessed as AMPA level at growth inhibition I50 level rate measured 7 days post treatment", "type": "organism-based", "details": "in vivo, 168 h", "how_it_was_run": "(§1)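 Greenhouse plants (28/22 °C, 13 h photoperiod) were sprayed with glyphosate at each species' I50 rate, with Tween 20-treated controls. Shoots were cut at 7 DAT and rinsed to remove surface herbicide. Pooled ground tissue (1 g) was water-extracted twice with sonication, acidified, and washed with methylene chloride. Extracts were derivatized with heptafluorobutanol/TFAA (90 °C, 1 h) and measured by GC-MS against derivatized standards, in duplicate.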"}, "[2]": {"experiment": "Drug level in Senna occidentalis (coffee senna) at growth inhibition I50 level rate measured 7 days post treatment", "type": "organism-based", "details": "in vivo, read-out: Drug uptake", "how_it_was_run": "as §1"}, "[3]": {"experiment": "Drug level in Pueraria montana var. lobata ( kudzu) at growth inhibition I50 level rate measured 7 days post treatment", "type": "organism-based", "details": "in vivo, read-out: Drug uptake", "how_it_was_run": "as §1"}, "Abutilon theophrasti [4]": {"system": "Abutilon theophrasti", "experiment": "Growth inhibition of Abutilon theophrasti (velvetleaf) measured 14 days post treatment"}, "Glycine max [5]": {"system": "Glycine max", "experiment": "Induction of shikimate accumulation in glyphosate-resistant Glycine max (soybean) at growth inhibition I50 level rate measured 7 days post treatment (reference value: 65 ug/g tissue)", "type": "functional", "how_it_was_run": "(§2)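 Plants were sprayed in the greenhouse at each species' I50 rate, with Tween 20 controls. Shoots were harvested at 7 DAT and rinsed free of surface glyphosate. Shikimic acid was measured by HPLC on a C18 column after 0.45 µm filtration, with 100 µL injected, isocratic 98% H2O (pH 3.0)/2% MeOH, at 1 mL flow.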"}, "Zea mays [6]": {"system": "Zea mays", "experiment": "Growth inhibition of non glyphosate-resistant Zea mays (maize) measured 14 days post treatment"}, "Senna obtusifolia [7]": {"system": "Senna obtusifolia", "experiment": "Ratio of compound to AMPA level in Senna obtusifolia (sicklepod) at growth inhibition I50 level rate measured 7 days post treatment", "type": "organism-based", "details": "in vivo, 168 h", "how_it_was_run": "(§3)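 Greenhouse plants (28/22 °C, 13 h photoperiod) were sprayed at each species' I50 rate with Tween 20 controls. Shoots were clipped 7 DAT and washed free of surface herbicide. Pooled ground tissue (1 g) was extracted twice with water under sonication. Extracts were derivatized with heptafluorobutanol/trifluoroacetic anhydride (90 °C, 1 h). Glyphosate and AMPA were quantified by GC-MS against derivatized standard curves, in duplicate.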"}, "Senna obtusifolia [8]": {"system": "Senna obtusifolia", "experiment": "Induction of shikimate accumulation in Senna obtusifolia (sicklepod) at growth inhibition I50 level rate measured 7 days post treatment (reference value: 348 ug/g tissue)", "type": "functional", "how_it_was_run": "as §2"}, "Lolium multiflorum": {"system": "Lolium multiflorum", "experiment": "Induction of shikimate accumulation in Lolium multiflorum (Italian ryegrass) at growth inhibition I50 level rate measured 7 days post treatment (reference value: 904 ug/g tissue)", "type": "functional", "how_it_was_run": "as §2"}, "Glycine max [9]": {"system": "Glycine max", "experiment": "Drug level in non glyphosate-resistant Glycine max (soybean) assessed as AMPA level at growth inhibition I50 level rate measured 7 days post treatment", "type": "organism-based", "details": "in vivo, 168 h", "how_it_was_run": "as §1"}, "Glycine max [10]": {"system": "Glycine max", "experiment": "Ratio of compound to AMPA level in glyphosate-resistant Glycine max (soybean) at growth inhibition I50 level rate measured 7 days post treatment", "type": "organism-based", "details": "in vivo, 168 h", "how_it_was_run": "as §3"}, "Senna occidentalis [11]": {"system": "Senna occidentalis", "experiment": "Drug level in Senna occidentalis (coffee senna) assessed as AMPA level at growth inhibition I50 level rate measured 7 days post treatment", "type": "organism-based", "details": "in vivo, 168 h", "how_it_was_run": "as §1"}, "Desmanthus illinoensis [12]": {"system": "Desmanthus illinoensis", "experiment": "Growth inhibition of Desmanthus illinoensis (Illinois bundleflower) measured 7 days post treatment", "type": "functional"}, "Zea mays [13]": {"system": "Zea mays", "experiment": "Induction of shikimate accumulation in non glyphosate-resistant Zea mays (maize) at growth inhibition I50 level rate measured 7 days post treatment (reference value: 161 ug/g tissue)", "type": "functional"}, "[14]": {"experiment": "Drug level in glyphosate-resistant Zea mays (maize) at growth inhibition I50 level rate measured 7 days post treatment", "type": "organism-based", "details": "in vivo, read-out: Drug uptake", "how_it_was_run": "as §1"}, "Senna occidentalis [15]": {"system": "Senna occidentalis", "experiment": "Ratio of compound to AMPA level in Senna occidentalis (coffee senna) at growth inhibition I50 level rate measured 7 days post treatment", "type": "organism-based", "details": "in vivo, 168 h", "how_it_was_run": "as §3"}, "Erigeron canadensis [16]": {"system": "Erigeron canadensis", "experiment": "Induction of shikimate accumulation in Conyza canadensis (horseweed) at growth inhibition I50 level rate measured 7 days post treatment (reference value: 251 ug/g tissue)", "type": "functional", "how_it_was_run": "as §2"}, "Zea mays [17]": {"system": "Zea mays", "experiment": "Induction of shikimate accumulation in glyphosate-resistant Zea mays (maize) at growth inhibition I50 level rate measured 7 days post treatment (reference value: 241 ug/g tissue)", "type": "functional", "how_it_was_run": "as §2"}, "[18]": {"experiment": "Drug level in Lolium multiflorum (Italian ryegrass) at growth inhibition I50 level rate measured 7 days post treatment", "type": "organism-based", "details": "in vivo, read-out: Drug uptake", "how_it_was_run": "as §1"}, "Vigna unguiculata [19]": {"system": "Vigna unguiculata", "experiment": "Drug level in Vigna unguiculata (cowpea) assessed as AMPA level at growth inhibition I50 level rate measured 7 days post treatment", "type": "organism-based", "details": "in vivo, 168 h", "how_it_was_run": "as §1"}, "Abutilon theophrasti [20]": {"system": "Abutilon theophrasti", "experiment": "Induction of shikimate accumulation in Abutilon theophrasti (velvetleaf) at growth inhibition I50 level rate measured 7 days post treatment (reference value: 2 ug/g tissue)", "type": "functional", "how_it_was_run": "as §2"}, "Sesbania herbacea": {"system": "Sesbania herbacea", "experiment": "Growth inhibition of Sesbania herbacea measured 14 days post treatment"}, "Abutilon theophrasti [21]": {"system": "Abutilon theophrasti", "experiment": "Drug level in Abutilon theophrasti (velvetleaf) assessed as AMPA level at growth inhibition I50 level rate measured 7 days post treatment", "type": "organism-based", "details": "in vivo, 168 h, BLD = below limit of detection", "how_it_was_run": "as §1"}, "Vigna unguiculata [22]": {"system": "Vigna unguiculata", "experiment": "Induction of shikimate accumulation in Vigna unguiculata (cowpea) at growth inhibition I50 level rate measured 7 days post treatment (reference value: 64 ug/g tissue)", "type": "functional", "how_it_was_run": "as §2"}, "Zea mays [23]": {"system": "Zea mays", "experiment": "Drug level in non glyphosate-resistant Zea mays (maize) assessed as AMPA level at growth inhibition I50 level rate measured 7 days post treatment", "type": "organism-based", "details": "in vivo, 168 h, BLD = below limit of detection", "how_it_was_run": "as §1"}, "Desmanthus illinoensis [24]": {"system": "Desmanthus illinoensis", "experiment": "Induction of shikimate accumulation in Desmanthus illinoensis (Illinois bundleflower) at growth inhibition I50 level rate measured 7 days post treatment (reference value: 21 ug/g tissue)", "type": "functional"}, "[25]": {"system": "Pueraria montana var. lobata", "experiment": "Drug level in Pueraria montana var. lobata ( kudzu) assessed as AMPA level at growth inhibition I50 level rate measured 7 days post treatment", "type": "organism-based", "details": "in vivo, 168 h", "how_it_was_run": "as §1"}, "Erigeron canadensis [26]": {"system": "Erigeron canadensis", "experiment": "Growth inhibition of Conyza canadensis (horseweed) measured 7 days post treatment", "type": "functional"}, "Desmanthus illinoensis [27]": {"system": "Desmanthus illinoensis", "experiment": "Ratio of compound to AMPA level in Desmanthus illinoensis (Illinois bundleflower) at growth inhibition I50 level rate measured 7 days post treatment", "type": "organism-based", "details": "in vivo, 168 h", "how_it_was_run": "as §3"}, "Desmanthus illinoensis [28]": {"system": "Desmanthus illinoensis", "experiment": "Drug level in Desmanthus illinoensis (Illinois bundleflower) assessed as AMPA level at growth inhibition I50 level rate measured 7 days post treatment", "type": "organism-based", "details": "in vivo, 168 h", "how_it_was_run": "as §1"}}}
{"smiles": "O=C(O)CNCP(=O)(O)O", "note": "[GLYPHOSATE]", "values": [{"measurement": "Drug uptake", "setting": "Senna obtusifolia [1]", "value": 1834, "unit": "ng/g"}, {"measurement": "concentration at 168 h", "setting": "[2]", "value": 5910, "unit": "ng/g"}, {"measurement": "concentration at 168 h", "setting": "[3]", "value": 5560, "unit": "ng/g"}, {"measurement": "I50", "setting": "Abutilon theophrasti [4]", "value": 122, "unit": "gAi/ha"}, {"measurement": "Activity", "setting": "Glycine max [5]", "value": 53, "unit": "µg/g"}, {"measurement": "I50", "setting": "Zea mays [6]", "value": 93, "unit": "gAi/ha"}, {"measurement": "Ratio", "setting": "Senna obtusifolia [7]", "value": 4}, {"measurement": "Activity", "setting": "Senna obtusifolia [8]", "value": 1092, "unit": "µg/g"}, {"measurement": "Activity", "setting": "Lolium multiflorum", "value": 6701, "unit": "µg/g"}, {"measurement": "Drug uptake", "setting": "Glycine max [9]", "value": 668, "unit": "ng/g"}, {"measurement": "Ratio", "setting": "Glycine max [10]", "value": 49}, {"measurement": "Drug uptake", "setting": "Senna occidentalis [11]", "value": 287, "unit": "ng/g"}, {"measurement": "I50", "setting": "Desmanthus illinoensis [12]", "value": 272, "unit": "gAi/ha"}, {"measurement": "Activity", "setting": "Zea mays [13]", "value": 149, "unit": "µg/g"}, {"measurement": "concentration at 168 h", "setting": "[14]", "value": 308, "unit": "ng/g"}, {"measurement": "Ratio", "setting": "Senna occidentalis [15]", "value": 21}, {"measurement": "Activity", "setting": "Erigeron canadensis [16]", "value": 9101, "unit": "µg/g"}, {"measurement": "Activity", "setting": "Zea mays [17]", "value": 245, "unit": "µg/g"}, {"measurement": "concentration at 168 h", "setting": "[18]", "value": 7430, "unit": "ng/g"}, {"measurement": "Drug uptake", "setting": "Vigna unguiculata [19]", "value": 4765, "unit": "ng/g"}, {"measurement": "Activity", "setting": "Abutilon theophrasti [20]", "value": 159, "unit": "µg/g"}, {"measurement": "I50", "setting": "Sesbania herbacea", "value": 456, "unit": "gAi/ha"}, {"measurement": "Drug uptake", "setting": "Abutilon theophrasti [21]", "value": "BLD"}, {"measurement": "Activity", "setting": "Vigna unguiculata [22]", "value": 16530, "unit": "µg/g"}, {"measurement": "Drug uptake", "setting": "Zea mays [23]", "value": "BLD"}, {"measurement": "Activity", "setting": "Desmanthus illinoensis [24]", "value": 668, "unit": "µg/g"}, {"measurement": "Drug uptake", "setting": "[25]", "value": 297, "unit": "ng/g"}, {"measurement": "I50", "setting": "Erigeron canadensis [26]", "value": 170, "unit": "gAi/ha"}, {"measurement": "Ratio", "setting": "Desmanthus illinoensis [27]", "value": 2}, {"measurement": "Drug uptake", "setting": "Desmanthus illinoensis [28]", "value": 1513, "unit": "ng/g"}]}
